# Reference: PubChem BioAssay AID504768 (Southern Research Specialized Biocontainment Screening …, 2011)
# Assay: K1F phage lysis inhibition in UTI89, confirmation, capsule biogenesis inhibitor project, UTI89 strain, C7 control, set 4 (AID 504768)
# Details: E. coli UTI89 K1F phage lysis inhibition, OD600; measured here: cytotoxicity CC50
# Outline: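 Test system: E. coli UTI89 (K1) and kpsM mutant bacterial cultures; dosing: DMSO at 1% final; schedule: 1.25 h compound pre-incubation at 37 °C shaking, lysis read 3 h post-phage; detection: OD600 absorbance; control set: kpsM mutant resisting phage; repeats: four replicate wells per compound concentration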
row,SMILES,CC50 [µM]
1,O=C(Nc1nc2c(F)cc(F)cc2s1)c1ccccc1,30.9
2,O=C(Nc1nc2c(F)cc(F)cc2s1)c1ccncc1,71.8
3,O=C(Nc1nc2ccccc2s1)c1ccncc1,104
4,O=C(Nc1nc2ccc(F)cc2s1)c1ccccn1,3.32
5,O=C(Nc1nc2c(F)cc(F)cc2s1)c1cccnc1,> 300
6,Cc1cc(C)c2nc(NC(=O)c3ccccn3)sc2c1,6.19
7,O=C(Nc1nc2c(Cl)cc(Cl)cc2s1)c1ccccn1,3.55
8,O=C(Nc1nc2c(F)cccc2s1)c1ccccn1,2.56
9,O=C(Nc1nc2ccccc2s1)c1cccnc1,129
